Measurements published in ChEMBL document CHEMBL1649405, “Structure-activity relationships study of 6-chloro-4-(2-chlorophenyl)-3-(2-hydroxyethyl) quinolin-2(1H)-one derivatives as novel non-nucleoside anti-hepatitis B virus agents” (Eur J Med Chem, 2011).

Tests used:
[1] = Selectivity index, ratio of CC50 for human HepG2(2.2.15) cells to IC50 for Hepatitis B virus infected in human HepG2(2.2.15) cells assessed as inhibition of viral surface antigen secretion; type: functional
Summary of the method: (§1)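 Ratio of CC50 in HepG 2.2.15 cells to the IC50 for HBeAg or HBsAg secretion. Both values come from ELISA and cytotoxicity runs on the same cell line. Each input is the mean of two independent experiments.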

[2] = system: Hepatitis B virus; assay: Antiviral activity against Hepatitis B virus infected in human HepG2(2.2.15) cells assessed as inhibition of viral e antigen secretion after 6 days by ELISA; type: functional, organism-based; settings: HepG2 2.2.15, 144 h
Summary of the method: (§2)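 HepG 2.2.15 cells in DMEM with 10% FBS, 37 °C, 5% CO2. Treated for 6 days with refeeding every other day. Culture medium centrifuged at 6000 g to clear debris. HBeAg or HBsAg measured by quantitative ELISA on a microplate reader. IC50 = concentration giving 50% inhibition of secretion. Mean of two independent experiments.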

[3] = system: Hepatitis B virus; assay: Antiviral activity against Hepatitis B virus infected in human HepG2(2.2.15) cells assessed as inhibition of viral surface antigen secretion after 6 days by ELISA; type: functional, organism-based; settings: HepG2 2.2.15, 144 h; summary of the method: as §2
[4] = Selectivity index, ratio of CC50 for human HepG2(2.2.15) cells to IC50 for Hepatitis B virus infected in human HepG2(2.2.15) cells assessed as inhibition of viral e antigen secretion; type: functional; summary of the method: as §1
[5] = Cytotoxicity against human HepG2(2.2.15) cells; type: cell-based
Summary of the method: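 HepG 2.2.15 cells in DMEM with 10% FBS, 37 °C, 5% CO2. CC50 = concentration killing 50% of cells. Mean of two independent experiments.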

SMILES | Selectivity Index [1] | IC50 [2] [µM] | IC50 [3] [µM] | Selectivity Index [4] | CC50 [5] [µM]
CCC(=O)OCCc1c(-c2ccccc2Cl)c2cc(Cl)ccc2[nH]c1=O | 1.6 | 62 | 59 | 1.5 | 95
O=C(CCC1CCCCC1)OCCc1c(-c2ccccc2Cl)c2cc(Cl)ccc2[nH]c1=O | 1.9 | 110 | 85 | 1.5 | 160
O=C(COc1ccccc1)OCCc1c(-c2ccccc2Cl)c2cc(Cl)ccc2[nH]c1=O | 1.5 | > 81 | 56 | <1 | 81
O=C(CCOc1ccccc1)OCCc1c(-c2ccccc2Cl)c2cc(Cl)ccc2[nH]c1=O | 1.4 | 35 | 33 | 1.3 | 46
CC(C)C(=O)OCCc1c(-c2ccccc2Cl)c2cc(Cl)ccc2[nH]c1=O | 1.7 | > 62 | 37 | <1 | 62
CCCCCCCC(=O)OCCc1c(-c2ccccc2Cl)c2cc(Cl)ccc2[nH]c1=O | 1.9 | > 78 | 40 | <1 | 78
O=C(OCCc1c(-c2ccccc2Cl)c2cc(Cl)ccc2[nH]c1=O)c1ccco1 | 1.9 | 58 | 51 | 1.6 | 98
O=C(OCCc1c(-c2ccccc2Cl)c2cc(Cl)ccc2[nH]c1=O)c1cccs1 |  | > 1700 | > 1700 |  | > 1700
C/C=C(\C)C(=O)OCCc1c(-c2ccccc2Cl)c2cc(Cl)ccc2[nH]c1=O | 6.1 | 62 | 58 | 5.6 | 350
C/C=C/C=C/C(=O)OCCc1c(-c2ccccc2Cl)c2cc(Cl)ccc2[nH]c1=O | 19 | 26 | 23 | 17 | 440
O=C(/C=C/c1ccccc1)OCCc1c(-c2ccccc2Cl)c2cc(Cl)ccc2[nH]c1=O | 7.6 | 56 | 30 | 4 | 230
CC(=O)OCCc1c(-c2ccccc2Cl)c2cc(Cl)ccc2[nH]c1=O | <1 | > 27 | 74 | <1 | 27
O=c1cc(-c2ccccc2Cl)c2cc(Cl)ccc2[nH]1 |  | > 1000 | 460 |  | 
Clc1ccc2nc3c(c(-c4ccccc4Cl)c2c1)CCO3 |  | > 280 | > 280 |  | > 280
O=C(O)CCC(=O)OCCc1c(-c2ccccc2Cl)c2cc(Cl)ccc2[nH]c1=O | <1 | > 110 | 150 | <1 | 110
CC(=O)N1CCC(C(=O)OCCc2c(-c3ccccc3Cl)c3cc(Cl)ccc3[nH]c2=O)CC1 | 1.6 | > 82 | 51 | <1 | 82
O=c1c(CCO)c(-c2ccccc2Cl)c2cc(Cl)ccc2n1Cc1c(F)cccc1F | >2.6 | > 2300 | 87 |  | > 2300
Cn1c(=O)c(CCO)c(-c2ccccc2Cl)c2cc(Cl)ccc21 | 1.6 | 34 | 22 | 1 | 34
CC12CCC(C(=O)OCCc3c(-c4ccccc4Cl)c4cc(Cl)ccc4[nH]c3=O)(OC1=O)C2(C)C (stereo not drawn) | >1.2 | > 1800 | 1500 |  | > 1800
Clc1ccc2nc3c(c(-c4ccccc4Cl)c2c1)CCS3 |  | > 2400 | > 2400 |  | > 2400
Nc1ccn([C@@H]2CS[C@H](CO)O2)c(=O)n1 [LAMIVUDINE] | 1.1 | 30000 | 27000 | 1 | 
